In ChEMBL document CHEMBL4270628, “Design, synthesis, and evaluation of cystargolide-based β-lactones as potent proteasome inhibitors” (Eur J Med Chem, 2018):
Calls of active or inactive are those of the source. No cut-off for these calls is given here.

What was measured:
MDA-MB-231 = assay: Cytotoxicity against human MDA-MB-231 cells after 48 hrs by MTT assay; format: functional, cell-based; conditions: MDA-MB-231, 48 h
Summary of the method: (§1)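 MTT viability after 48 h exposure to a concentration series; MDA-MB-231 seeded at 4*10⁴ cells/mL and adhered overnight, RPMI 8226 at 4*10⁵ cells/mL and dosed immediately. MTT (5 mg/mL in PBS) added, 2 h at 37 °C; formazan dissolved in DMSO (MDA-MB-231) or DMF/SDS pH<4 (RPMI 8226); OD 490 nm.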

[1] = biological target: T1, Proteasome Macropain subunit MB1 (Homo sapiens) (UniProt P28074); assay: Inhibition of 20S proteasome beta5 subunit in human MCF7 cells using Suc-LLVY-AMC as substrate pretreated for 1 hr followed by compound washout and cell lysis prior to substrate addition measured after 1 hr by fluorescence assay; format: cell-based
T1 sequence (whole entry): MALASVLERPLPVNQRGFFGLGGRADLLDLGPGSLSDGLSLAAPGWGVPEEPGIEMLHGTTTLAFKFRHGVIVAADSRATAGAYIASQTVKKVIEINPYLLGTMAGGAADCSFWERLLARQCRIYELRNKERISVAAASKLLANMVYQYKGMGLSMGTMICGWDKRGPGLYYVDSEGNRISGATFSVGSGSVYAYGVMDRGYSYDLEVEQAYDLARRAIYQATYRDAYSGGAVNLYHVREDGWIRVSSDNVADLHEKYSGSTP
Summary of the method: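 Adherent MCF7 (500,000 cells/mL, overnight, ~100% confluent) dosed 1 h at 37 °C, 5% CO₂; washed twice with PBS, lysed in HEPES/Triton buffer on ice 1 h; 15 min at 37 °C, then 100 μM Suc-LLVY-AMC 1 h at 37 °C; ex 360/em 480 nm. IC50 from best three of four biological replicates per concentration.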

RPMI-8226 = assay: Cytotoxicity against human RPMI8226 cells after 48 hrs by MTT assay; format: functional, cell-based; conditions: RPMI-8226, 48 h; summary of the method: as §1
MCF7 = assay: Cytotoxicity against human MCF7 cells after 48 hrs by MTT assay; format: functional, cell-based; conditions: MCF7, 48 h
Summary of the method: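 MCF7 cells plated at 4*10⁴ cells/mL and left overnight to adhere, then exposed to a concentration series for 48 h, with DMSO vehicle, untreated cells, and 100 μM phenylarsine oxide as controls. MTT (5 mg/mL stock in PBS) was added for 2 h at 37 °C. Formazan was dissolved in DMSO and OD read at 490 nm. The best three of quadruplicate wells were used; IC50 from nonlinear regression on normalized data, ±SD.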

[2] = biological target: T2, Proteasome Macropain subunit MB1 (Homo sapiens, UniProt P28074); assay: Inhibition of 20S proteasome beta5 subunit in human Jurkat cell lysate using Suc-LLVY-AMC as substrate pretreated for 30 mins followed by substrate addition and measured after 60 mins by fluorescence assay
T2 sequence (P28074 whole entry): T1 sequence (whole entry)
Summary of the method: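 Lysate was preincubated with compound 30 min at 37 °C. 100 μM substrate solution was added: Suc-LLVY-AMC for β5, Suc-RLR-AMC for β2. IC50 by nonlinear regression, ±SD.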

[3] = biological target: T3, Proteasome subunit beta type-1 (Saccharomyces cerevisiae (strain ATCC 204508 / S288c) (Baker's yeast), UniProt P38624); assay: Inhibition of yeast 20S proteasome beta1 subunit using fluorescent substrate pretreated for 30 mins followed by substrate addition and measured after 60 mins by fluorescence assay
T3 sequence (P38624 whole entry): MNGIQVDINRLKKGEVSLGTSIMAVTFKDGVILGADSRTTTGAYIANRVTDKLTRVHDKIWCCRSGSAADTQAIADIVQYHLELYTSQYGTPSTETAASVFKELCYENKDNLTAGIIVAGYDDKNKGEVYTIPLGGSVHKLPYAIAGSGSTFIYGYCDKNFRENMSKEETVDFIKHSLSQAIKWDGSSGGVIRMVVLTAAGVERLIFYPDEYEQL

[4] = Inhibition of yeast 20S proteasome beta5 subunit using Suc-LLVY-AMC as substrate pretreated for 30 mins followed by substrate addition and measured after 60 mins by fluorescence assay; set-up: species or system Saccharomyces cerevisiae
Summary of the method: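 Purified yeast 20S proteasome at 8 μg/mL preincubated with compound 30 min at 37 °C; then 100 μM Suc-LLVY-AMC for 60 min at 37 °C; cleaved-AMC fluorescence ex 360/em 480 nm. IC50 by nonlinear regression on normalized data, confirmed in at least technical triplicate, reported ± SD.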

[5] = biological target: T4, Proteasome subunit beta type-2 (Saccharomyces cerevisiae (strain ATCC 204508 / S288c) (Baker's yeast), UniProt P25043); assay: Inhibition of yeast 20S proteasome beta2 subunit using SUC-RLR-AMC as substrate pretreated for 30 mins followed by substrate addition and measured after 60 mins by fluorescence assay
T4 sequence (P25043 whole entry): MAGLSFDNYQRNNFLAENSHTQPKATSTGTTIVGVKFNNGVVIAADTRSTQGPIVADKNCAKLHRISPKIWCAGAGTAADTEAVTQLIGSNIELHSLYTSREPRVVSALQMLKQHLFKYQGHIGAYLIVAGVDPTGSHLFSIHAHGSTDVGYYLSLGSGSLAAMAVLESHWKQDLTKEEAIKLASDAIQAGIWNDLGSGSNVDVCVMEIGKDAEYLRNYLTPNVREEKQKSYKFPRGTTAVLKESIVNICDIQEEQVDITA
Summary of the method: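 Fluorogenic substrate was then added (100 μM Suc-RLR-AMC solution for β2) and incubated 60 min at 37 °C; cleavage read at ex 360/em 480 nm. IC50 from nonlinear regression on normalized data, ±SD.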

[6] = biological target: T5, Proteasome subunit beta type-8 (Homo sapiens, UniProt P28062); assay: Inhibition of human immunoproteasome beta5 subunit using Suc-LLVY-AMC as substrate pretreated for 30 mins followed by substrate addition and measured after 60 mins by fluorescence assay
T5 sequence (P28062 whole entry): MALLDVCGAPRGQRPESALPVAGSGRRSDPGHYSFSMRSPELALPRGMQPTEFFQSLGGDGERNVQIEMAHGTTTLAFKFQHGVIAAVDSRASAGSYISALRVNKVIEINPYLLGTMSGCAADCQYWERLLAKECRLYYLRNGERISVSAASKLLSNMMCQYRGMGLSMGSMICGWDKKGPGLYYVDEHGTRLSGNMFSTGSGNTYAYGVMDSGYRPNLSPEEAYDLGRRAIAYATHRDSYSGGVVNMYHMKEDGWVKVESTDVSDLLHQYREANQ

SMILES | IC50 (MDA-MB-231) [µM] | inhibition [1] | IC50 (RPMI-8226) [µM] | IC50 (MCF7) [µM] | IC50 [2] [µM] | IC50 [3] [µM] | IC50 [4] [µM] | IC50 [5] [µM] | IC50 [6] [µM]
CC[C@H](C)[C@@H]1C(=O)O[C@H]1C(=O)N[C@@H](CC(C)C)C(=O)N[C@H](C(=O)OCc1ccccc1)C(C)C | 1.45 | Active | 2.24 | 2.46 | 0.005 |  |  |  | 
CC[C@H](C)[C@@H]1C(=O)O[C@H]1C(=O)N[C@H](C(=O)N[C@H](C(=O)OCc1ccccc1)C(C)(C)C)C(C)(C)C | 0.673 |  | 1.22 | 1.91 | 0.0359 |  |  |  | 
CC[C@H](C)[C@@H]1C(=O)O[C@H]1C(=O)N[C@@H](COCc1ccccc1)C(=O)N[C@H](C(=O)OCc1ccccc1)C(C)C | 2.86 | Active | 1.71 | 3.45 | 0.0077 |  |  |  | 
CC(C)C[C@@H]1C(=O)O[C@H]1C(=O)N[C@H](C(=O)N[C@H](C(=O)OCc1ccccc1)C(C)C)C(C)C | 30.3 | inactive | 33.5 | 55.3 | 0.0197 |  |  |  | 
CC[C@H](C)[C@@H]1C(=O)O[C@H]1C(=O)N[C@H](C(=O)N[C@H](C(=O)OCc1ccc(Cl)cc1)C(C)C)C(C)C | 0.312 |  | 0.085 | 0.918 | 0.0082 |  |  |  | 
CC(C)[C@H](NC(=O)[C@@H]1OC(=O)[C@H]1C1CCCC1)C(=O)N[C@H](C(=O)OCc1ccccc1)C(C)C | 28.2 | inactive | 2.35 | 50.6 | 0.0129 |  |  |  | 
CC[C@H](C)[C@@H]1C(=O)O[C@H]1C(=O)N[C@H](C(=O)N[C@H](C(=O)OCc1ccccc1)C(C)C)C(C)(C)C | 0.699 | Active | 0.748 | 2.29 | 0.0228 |  |  |  | 
C=CCOC(=O)[C@@H](NC(=O)[C@@H](NC(=O)[C@@H]1OC(=O)[C@H]1[C@@H](C)CC)C(C)C)C(C)C | 0.275 |  | 0.088 | 0.353 | 0.0094 | 0.779 | 0.0195 | > 10 | 0.0412
CC(C)[C@H](NC(=O)[C@@H]1OC(=O)[C@H]1C1CCC1)C(=O)N[C@H](C(=O)OCc1ccccc1)C(C)C | > 50 | inactive | 37.2 | > 50 | 0.0132 |  |  |  | 
CC(C)C[C@H](NC(=O)[C@H](CCc1ccccc1)NC(=O)CN1CCOCC1)C(=O)N[C@@H](Cc1ccccc1)C(=O)N[C@@H](CC(C)C)C(=O)[C@@]1(C)CO1 [CARFILZOMIB] | 0.0044 |  | 0.0067 | 0.0041 |  | > 1 |  | > 1 | 
CC[C@H](C)[C@@H]1C(=O)O[C@H]1C(=O)N[C@H](C(=O)N[C@@H](Cc1ccccc1)C(=O)OCc1ccccc1)C(C)C | 3.35 |  | 1.1 | 2.75 | 0.0057 |  |  |  | 
CC[C@H](C)[C@@H]1C(=O)O[C@H]1C(=O)NCC(=O)N[C@H](C(=O)OCc1ccccc1)C(C)C | 0.678 | Active | 0.762 | 2.08 | 0.0027 |  |  |  | 
CC[C@H](C)[C@@H]1C(=O)O[C@H]1C(=O)N[C@H](C(=O)N[C@H](C(=O)OCc1ccccc1)C(C)(C)C)C(C)C | 1.91 | inactive | 1.75 | 1.14 | 0.0098 |  |  |  | 
CC[C@H](C)[C@@H]1C(=O)O[C@H]1C(=O)N[C@H](C(=O)N[C@H](C(=O)NCc1ccccc1)C(C)C)C(C)C | 0.885 |  | 0.32 | 0.892 | 0.0036 | 1.38 | 0.0054 | 2.92 | 
CC[C@H](C)[C@@H]1C(=O)O[C@H]1C(=O)N[C@H](C(=O)N[C@@H](CC(C)C)C(=O)OCc1ccccc1)C(C)C | 0.219 | Active | 0.286 | 0.332 | 0.0077 |  |  |  | 
CC[C@H](C)[C@@H]1C(=O)O[C@H]1C(=O)N[C@H](C(=O)N[C@H](C(=O)OCC(C)C)C(C)C)C(C)C | 0.317 |  | 0.095 | 0.664 | 0.0088 |  |  |  | 
C=CCCOC(=O)[C@@H](NC(=O)[C@@H](NC(=O)[C@@H]1OC(=O)[C@H]1[C@@H](C)CC)C(C)C)C(C)C | 0.341 |  | 0.272 | 0.523 | 0.0066 |  |  |  | 
CC[C@H](C)[C@@H]1C(=O)O[C@H]1C(=O)N[C@@H](Cc1ccccc1)C(=O)N[C@H](C(=O)OCc1ccccc1)C(C)C | 3.76 | Active | 2.61 | 6.95 | 0.0078 |  |  |  | 
CC(C)[C@H](NC(=O)[C@@H]1OC(=O)[C@H]1C1CC1)C(=O)N[C@H](C(=O)OCc1ccccc1)C(C)C | > 100 | inactive | 73.9 | > 100 | 0.0076 |  |  |  | 
CC[C@H](C)[C@@H]1C(=O)O[C@H]1C(=O)N[C@@H](Cc1ccccc1)C(=O)N[C@@H](Cc1ccccc1)C(=O)OCc1ccccc1 | 5.21 |  | 1.18 | 6.25 | 0.0116 |  |  |  | 
CC[C@H](C)[C@@H]1C(=O)O[C@H]1C(=O)N[C@H](C(=O)N[C@H](C(=O)OCc1ccc(OC)cc1)C(C)C)C(C)C | 0.28 |  | 0.114 | 0.854 | 0.0102 |  |  |  | 
CC[C@H](C)[C@@H]1C(=O)O[C@H]1C(=O)N[C@H](C(=O)N[C@H](C(=O)OC)C(C)C)C(C)C | 0.312 |  | 0.268 | 0.427 | 0.0159 |  |  |  | 
CC[C@H](C)[C@@H]1C(=O)O[C@H]1C(=O)N[C@H](C(=O)N[C@H](C(=O)OCC1CCCCC1)C(C)C)C(C)C | 3.22 |  | 0.303 | 4.62 | 0.0187 |  |  |  | 
